Target: Aβ40 (Homo sapiens, UniProt P05067)
Experiment: Aβ40 aggregation inhibition and fibril destabilization
Assay type: biochemical
Conditions: synthetic peptides
How it was run: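 Aβ40 was pre-treated in HFIP (1.0 mg/mL), lyophilized, stored at −20 °C, redissolved in DMSO to 5 mM and sonicated 10 min. It was diluted into PBS pH 7.5 with 0.2% SDS (100 μM final) and incubated at 37 °C for 7 days, with test compound added before incubation or to preformed aggregates. Samples were imaged by acoustic AC-mode AFM. ThT was read immediately (Aβ40 5 μM, ThT 20 μM; ex 450 nm, em 480–600 nm) with the no-Aβ40 background subtracted; mean ± SD, three independent experiments.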

Chain of Aβ40 (P05067 672-711 limits assumed): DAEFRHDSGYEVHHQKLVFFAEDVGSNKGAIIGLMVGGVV

ThT fluorescence of treated Aβ40 compared to control (Aβ40/peptide = 10:1, 7 days, ThT 20 μM, Aβ40 5 μM): even higher ThT fluorescence | effect on Aβ40 aggregation (AFM) (Aβ40/peptide = 10:1, PBS pH 7.5 with 0.2% SDS, 37 °C, 7 days): aggravated the aggregation tendency
Substance: KAISFSK [Peptide P1]

Reference: paper PMC7346273 (ACS Omega, 2020)
